Results from ChEMBL document CHEMBL3244330, “Structure--activity relationships of n-substituted dopamine and 2-amino-6,7-dihydroxy-1,2,3,4-tetrahydronaphthalene analogues: behavioral effects in lesioned and reserpinized mice” (J Med Chem, 1979).
The source made the active and inactive calls. The calls are words filed in the database; no cut-off is given here.

Experiments:
[1] = system: Mus musculus; assay: Postural effect on caudectomized Swiss albino mouse assessed as latency to onset time of asymmetric postural effect at 104.8 mg/kg, ip; type: functional, organism-based; set-up: dose 104.8 mg/kg
Summary of the method: (§1)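 Male Swiss albino Hale-Stoner mice with a right caudectomy made by suction. A lesion was accepted if the mouse responded to apomorphine 4 weeks after surgery. Compounds were dissolved in 0.9% saline and injected ip at random into groups of six, with a maximum dose of 0.348 mmol/kg. 18 mice were used per compound, and mice were retested after 5–6 day intervals. Onset and duration of the asymmetric posture are reported as mean ± SE from six animals.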

[2] = system: Mus musculus; assay: Postural effect on caudectomized Swiss albino mouse assessed as latency to onset time of asymmetric postural effect at 90.8 mg/kg, ip; type: functional, organism-based; set-up: dose 90.8 mg/kg; summary of the method: as §1
[3] = system: Mus musculus; assay: Postural effect on caudectomized Swiss albino mouse assessed as time duration of asymmetric posture at 858 mg/kg, ip; type: functional; details: route intraperitoneal
[4] = system: Mus musculus; assay: Reversal of reserpine-induced catalepsy in ip dosed Swiss albino (CD1) mouse; type: functional
Summary of the method: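 Male Swiss albino CD1 mice, 5 weeks old, got reserpine 5 mg/kg ip, then α-MTM 250 mg/kg ip 17 h later, then the test drug ip 4 h after that. Catalepsy was scored by the rubber-stopper test (time to step off the stopper). At least four doses were used, with ≥8 mice per dose. ED50 was taken from a log-probit plot of percent responders against dose.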

[5] = system: Mus musculus; assay: Postural effect on caudectomized Swiss albino mouse assessed as latency to onset time of asymmetric postural effect at 858 mg/kg, ip; type: functional; details: route intraperitoneal
[6] = system: Mus musculus; assay: Postural effect on caudectomized Swiss albino mouse assessed as time duration of asymmetric posture at 1 mg/kg, ip; type: functional; details: route intraperitoneal; summary of the method: as §1
[7] = system: Mus musculus; assay: Postural effect on caudectomized Swiss albino mouse assessed as latency to onset time of asymmetric postural effect at 1 mg/kg, ip; type: functional; details: route intraperitoneal; summary of the method: as §1
[8] = system: Mus musculus; assay: Postural effect on caudectomized Swiss albino mouse assessed as latency to onset time of asymmetric postural effect at 91.2 mg/kg, ip; type: functional, organism-based; set-up: dose 91.2 mg/kg
Summary of the method: (§2)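 Male Swiss albino Hale-Stoner mice with right caudectomy by suction, used if responsive to apomorphine 4 weeks post-lesion. Compound in 0.9% saline given ip, maximum 0.348 mmol/kg. 18 mice per compound in random groups of six, retested after 5–6 day intervals. Onset latency and duration of asymmetric posture recorded; mean ± SE from six animals.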

[9] = system: Mus musculus; assay: Postural effect on caudectomized Swiss albino mouse assessed as latency to onset time of asymmetric postural effect at 102.2 mg/kg, ip; type: functional, organism-based; set-up: dose 102.2 mg/kg; summary of the method: as §2
[10] = system: Mus musculus; assay: Postural effect on caudectomized Swiss albino mouse assessed as latency to onset time of asymmetric postural effect at 67.8 mg/kg, ip; type: functional; details: route intraperitoneal; summary of the method: as §1
[11] = system: Mus musculus; assay: Postural effect on caudectomized Swiss albino mouse assessed as time duration of asymmetric posture at 45.2 mg/kg, ip; type: functional; details: route intraperitoneal; summary of the method: as §1
[12] = system: Mus musculus; assay: Postural effect on caudectomized Swiss albino mouse assessed as time duration of asymmetric posture at 67.8 mg/kg, ip; type: functional; details: route intraperitoneal
Summary of the method: (§3)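 Male Swiss albino Hale-Stoner mice given a right caudectomy by suction. The lesion counted as successful if the mice reacted to apomorphine 4 weeks later. Drug was given ip in 0.9% saline, up to 0.348 mmol/kg, to randomised groups of six, with 5-6 days before reuse. Onset and duration of asymmetric posture are reported as mean ± SE from six animals.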

[13] = system: Mus musculus; assay: Postural effect on caudectomized Swiss albino mouse assessed as time duration of asymmetric posture at 22.6 mg/kg, ip; type: functional; details: route intraperitoneal; summary of the method: as §1
[14] = system: Mus musculus; assay: Postural effect on caudectomized Swiss albino mouse assessed as latency to onset time of asymmetric postural effect at 22.6 mg/kg, ip; type: functional; details: route intraperitoneal; summary of the method: as §1
[15] = system: Mus musculus; assay: Postural effect on caudectomized Swiss albino mouse assessed as latency to onset time of asymmetric postural effect at 45.2 mg/kg, ip; type: functional; details: route intraperitoneal; summary of the method: as §1
[16] = system: Mus musculus; assay: Postural effect on caudectomized Swiss albino mouse assessed as latency to onset time of asymmetric postural effect at 96 mg/kg, ip; type: functional, organism-based; set-up: dose 96 mg/kg; summary of the method: as §1
[17] = system: Mus musculus; assay: Postural effect on caudectomized Swiss albino mouse assessed as latency to onset time of asymmetric postural effect at 85 mg/kg, ip; type: functional, organism-based; set-up: dose 85 mg/kg; summary of the method: as §1
[18] = system: Mus musculus; assay: Postural effect on caudectomized Swiss albino mouse assessed as time duration of asymmetric posture at 29.9 mg/kg, ip; type: functional; details: route intraperitoneal; summary of the method: as §1
[19] = system: Mus musculus; assay: Postural effect on caudectomized Swiss albino mouse assessed as latency to onset time of asymmetric postural effect at 59.8 mg/kg, ip; type: functional; details: route intraperitoneal; summary of the method: as §1
[20] = system: Mus musculus; assay: Postural effect on caudectomized Swiss albino mouse assessed as time duration of asymmetric posture at 59.8 mg/kg, ip; type: functional; details: route intraperitoneal; summary of the method: as §3
[21] = system: Mus musculus; assay: Postural effect on caudectomized Swiss albino mouse assessed as latency to onset time of asymmetric postural effect at 29.9 mg/kg, ip; type: functional; details: route intraperitoneal; summary of the method: as §1
[22] = system: Mus musculus; assay: Postural effect on caudectomized Swiss albino mouse assessed as latency to onset time of asymmetric postural effect at 60.8 mg/kg, ip; type: functional; details: route intraperitoneal; summary of the method: as §2
[23] = system: Mus musculus; assay: Postural effect on caudectomized Swiss albino mouse assessed as latency to onset time of asymmetric postural effect at 30.4 mg/kg, ip; type: functional; details: route intraperitoneal; summary of the method: as §2
[24] = system: Mus musculus; assay: Postural effect on caudectomized Swiss albino mouse assessed as time duration of asymmetric posture at 30.4 mg/kg, ip; type: functional; details: route intraperitoneal; summary of the method: as §2
[25] = system: Mus musculus; assay: Postural effect on caudectomized Swiss albino mouse assessed as time duration of asymmetric posture at 60.8 mg/kg, ip; type: functional; details: route intraperitoneal; summary of the method: as §2
[26] = system: Mus musculus; assay: Postural effect on caudectomized Swiss albino mouse assessed as latency to onset time of asymmetric postural effect at 100.5 mg/kg, ip; type: functional, organism-based; set-up: dose 100.5 mg/kg; summary of the method: as §1

How did the Activity [1] turn out when CCCCN(CCCC)CCc1ccc(O)c(O)c1 was run?
The Activity was “inactive”.

Which Activity [2] does the source give for CCCCNCCc1ccc(O)c(O)c1 here?
The Activity was “inactive”.

With N[C@@H](Cc1ccc(O)c(O)c1)C(=O)O [LEVODOPA] as the molecule, how does the Time [3] read?
The Time was 24 min.

And the ED50 [4]?
The ED50 was 248 mg/kg.

What about the Time [5] of the same molecule?
Its Time is 17.7 min.

Which Activity [2] does the source give for CCCCCNCCc1ccc(O)c(O)c1 here?
The Activity was “inactive”.

Which ED50 [4] does the source give for CN1CCc2cccc3c2[C@H]1Cc1ccc(O)c(O)c1-3.CN1CCc2cccc3c2[C@H]1Cc1ccc(O)c(O)c1-3.Cl.Cl.O [APOMORPHINE HYDROCHLORIDE] here?
Its ED50 is 0.11 mg/kg.

And the Time [6]?
The Time was 12.8 min.

And the Time [7]?
Its Time is 4.6 min.

For CCCCN(CCc1ccccc1)CCc1ccc(O)c(O)c1, which Activity [8] is on record?
The Activity was “inactive”.

How did the Activity [9] turn out when Oc1ccc(CCNCCc2ccccc2)cc1O was run?
Its Activity is “inactive”.

How did the Time [10] turn out when CCCCN(C)CCc1ccc(O)c(O)c1.Cl was run?
Its Time is 3.1 min.

And the ED50 [4]?
Its ED50 is 61 mg/kg.

What about the Time [11] of the same molecule?
Its Time is 2.3 min.

What about the Time [12] of the same molecule?
The Time was 2.2 min.

What about the Time [13] of the same molecule?
The Time was 3.7 min.

What about the Time [14] of the same molecule?
Its Time is 0.4 min.

What about the Time [15] of the same molecule?
The Time was 1.3 min.

Which Activity [16] does the source give for CN(C)CCc1ccc(O)c(O)c1 here?
Its Activity is “inactive”.

For CNCCc1ccc(O)c(O)c1, which Activity [17] is on record?
The Activity was “inactive”.

Br.CCCN(CCC)C1CCc2cc(O)c(O)cc2C1 (stereo unspecified) was tested. Which ED50 [4] did it give?
The ED50 was 1.6 mg/kg.

What about the Time [18] of the same molecule?
The Time was 17 min.

And the Time [19]?
The Time was 2 min.

What about the Time [20] of the same molecule?
The Time was 31.5 min.

And the Time [21]?
Its Time is 2.8 min.

Which ED50 [4] does the source give for CCCN(CCCc1ccccc1)CCc1ccc(O)c(O)c1.Cl here?
The ED50 was 9 mg/kg.

What about the Time [22] of the same molecule?
The Time was 5.8 min.

And the Time [23]?
Its Time is 7.6 min.

And the Time [24]?
Its Time is 6.4 min.

And the Time [25]?
The Time was 18.2 min.

How did the Activity [26] turn out when CCCCCN(CCCC)CCc1ccc(O)c(O)c1 was run?
The Activity was “inactive”.
